# Bioassay records (PubChem BioAssay)
# KCNQ1 act = potentiators or activators of KCNQ1 channel, primary screen, cell-based, thallium flux, high-throughput; B-score at 10 µM; hit rate 0.35% among 310,000; Potassium voltage-gated channel subfamily KQT member 1 (Homo sapiens), P51787; CHO-K1 KCNQ1, thallium flux FluxOR fluorescence; hits give high values;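 active = fluorescence ratio B-score, a plate-corrected score, at least three library SD, with initial intensity B-score within 5 SD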
#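 Material: CHO-K1 cells stably expressing KCNQ1. Medium: assay buffer for compound exposure, DMSO matched across wells. Reagent: K+/Tl+ depolarizing stimulus. Compound dosing: single-concentration screen. Times: 37 °C overnight plating, 90-min dark dye load, 20-min compound pretreatment. Technique: FluxOR Tl+ flux fluorescence.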
# KCNK3 block = human KCNK3 channel inhibitors, primary screen, CHO cells, FluxOR thallium flux, B-score | Potassium channel subfamily K member 3 (Homo sapiens), O14649 | FluxOR fluorescence; hits give low values | B-score at 10 µM | hit rate 0.84% among 340,000;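 active = B-score under library mean minus 4 SD, starting fluorescence ratio at most library mean plus 5 SD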;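 note: more negative B-score means stronger inhibition of thallium flux through KCNK3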
# hERG protect = hERG rescue from dofetilide block, primary screen, cell-based, CHO-hERG, FluxOR thallium flux, dofetilide IC70; AID 1511, 2009; Voltage-gated inwardly rectifying potassium channel KCNH2 (Homo sapiens), Q12809; hit rate 0.51% among 310,000; dofetilide IC70 present; activation (rescue from dofetilide block), less the hit threshold, % at 10 µM;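 active = activation above the mean of controls blocked by dofetilide plus 5 SD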;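 note: thallium influx through hERG after potassium depolarization seen as dye fluorescence rise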
# KCNK9 block = KCNK9 potassium channel inhibitors, primary screen, HEK293 cells, thallium flux. Potassium channel subfamily K member 9 (Homo sapiens), Q9NPC2. FluxOR thallium flux fluorescence; hits give low values. B-score at 10 µM. hit rate 1.2% among 310,000. AID 488922, 2010;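 active = ratio B-score over 3 SD below the library mean, with starting fluorescence within 5 SD of its mean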;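 note: negative B-score means less thallium flux so channel inhibition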
# Target sequence (Q9NPC2 whole entry, looked up): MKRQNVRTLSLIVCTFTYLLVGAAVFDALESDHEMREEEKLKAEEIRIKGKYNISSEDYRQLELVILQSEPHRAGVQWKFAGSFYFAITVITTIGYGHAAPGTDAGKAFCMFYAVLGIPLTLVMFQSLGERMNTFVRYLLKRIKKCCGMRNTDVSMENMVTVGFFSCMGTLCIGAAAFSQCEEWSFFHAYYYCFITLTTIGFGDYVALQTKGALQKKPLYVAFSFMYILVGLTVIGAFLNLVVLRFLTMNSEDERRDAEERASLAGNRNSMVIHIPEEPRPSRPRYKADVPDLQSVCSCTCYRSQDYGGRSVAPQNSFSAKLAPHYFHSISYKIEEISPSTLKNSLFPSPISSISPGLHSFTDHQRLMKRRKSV
# Kir21 block = inhibitors of mouse Kir2.1 inward-rectifier potassium channel; Inward rectifier potassium channel 2 (Mus musculus), P35561; HEK293-Kir2.1, FluxOR thallium flux fluorescence; hits give low values; B-score at 10 µM; hit rate 0.85% among 310,000;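 active = fluorescence ratio B-score at or below minus 3 SD of library scores, with starting-brightness B-score within 2 SD, cut at about -4.2 in these data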;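 note: channel flux triggered by added potassium and thallium sulfate stimulus; B-score of peak minus minimum fluorescence over baseline after thallium stimulus; more negative B-score means stronger Kir2.1 block with less thallium influx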
# KCNQ1 block = inhibitors of human KCNQ1 channel, primary screen, cell-based, thallium flux, high-throughput | B-score at 10 µM | hit rate 1.3% among 310,000 | Potassium voltage-gated channel subfamily KQT member 1 (Homo sapiens), P51787 | AID 2642, 2010 | CHO-K1 KCNQ1, FluxOR thallium flux fluorescence; hits give high values;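 active = compounds whose thallium flux B-score, printed positive for inhibition, exceeds three library SD while starting fluorescence stays within three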;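 note: channel opened by potassium depolarization with thallium stimulus after 20 min compound exposure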
# KCNK3 confirm = retest of human KCNK3 channel inhibitors, confirmation, CHO cells, FluxOR thallium flux, triplicate; shares compounds with KCNK3 block; FluxOR fluorescence; 0% buffer, 100% carvedilol maximal block; ratio percent of control, % at 10 µM; hit rate 99% among 2,400;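 active = ratio percent of control, averaged over triplicates, above buffer control mean plus 5 SD, cut at about 64% in these data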;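 note: ratio is the fluorescence rise from min to max over baseline after thallium stimulus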
# KCNK3 noninduced = thallium flux inhibition in non-induced cells, primary screen, counter-screen for KCNK3 inhibitor project, cell-based, non-induced KCNK3 line, FluxOR thallium, triplicate; shares compounds with KCNK3 block; hit rate 40% among 2,400; thallium flux ratio (lower = more inhibition) at 10 µM; non-induced KCNK3 parental cells; hits give low values;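 active = thallium flux ratio, averaged over three wells, more than 5 SD below the buffer control mean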;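 note: host cells are CHO cells without KCNK3 induction; ratio is peak minus trough fluorescence over baseline then normalized to buffer controls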
# * = called active by the depositor; i = inactive; nt = no result given. Only some compounds are listed: those with a hit (about 3.7% of all), similar ones and a draw of the others.
SMILES,KCNQ1 act,KCNK3 block,hERG protect,KCNK9 block,Kir21 block,KCNQ1 block,KCNK3 confirm,KCNK3 noninduced
Cn1nnnc1Sc1ncnc2scc(-c3cc4ccccc4o3)c12,nt,-13*,nt,nt,nt,nt,117.7*,i
Cc1ccc(S(=O)(=O)N2CCC(=O)N(CCOCc3cccc(F)c3)CC2)cc1,i,i,-10.1,i,1.11,i,nt,nt
COc1ccc2[nH]c3c(N4CCC(O)(c5cccc(C(F)(F)F)c5)CC4)ncnc3c2c1,i,-11.9*,-15.6,i,-0.18,i,122.0*,0.147*
CN(CC(=O)Nc1cccc(S(=O)(=O)N2CCCC2)c1)CC(=O)Nc1ccc(Cl)c(C(F)(F)F)c1,i,-11.2*,-14.2,i,0.02,i,128.0*,0.14*
COc1cc(C(=O)N/N=C/c2ccc(OC(=O)c3cccc(C)c3)c(OC)c2)ccc1O,i,-8.73*,-21.3,i,-1.85,8*,82.3*,i
O=C(COC(=O)c1cc(S(=O)(=O)N2CCc3ccccc3C2)ccc1Cl)NCc1ccco1,i,-9.43*,-6.4,i,-2.84,i,97.3*,i
O=C1ON=C(c2ccccc2)/C1=C/c1ccccc1,i,i,-7.5,i,0.55,i,nt,nt
COc1ccc(NC(=O)COC(=O)CCc2ccc(S(=O)(=O)N3CCOCC3)cc2)cc1OC,nt,i,nt,nt,nt,nt,nt,nt
Fc1cccc(-n2cc(-c3ccccc3)c3c(=S)nc[nH]c32)c1,i,i,-0.4,i,0.74,i,nt,nt
O=C(NCCCN1CCCC1=O)c1ccc(S(=O)(=O)Nc2cccc(C(F)(F)F)c2)cc1,i,i,-15.6,i,0.79,i,nt,nt
COc1ccc(-c2[nH]ncc2CN2CCC(OCc3ccccn3)CC2)c(F)c1,i,i,-11.2,i,0.1,i,nt,nt
COc1ccc(OC)c(CCNC(=O)c2ccc3c(=O)[nH]c4c(C(=O)NC(C)C)sc(=S)n4c3c2)c1,i,-11.4*,-32.7,i,0.01,10*,128.7*,i
COc1ccc(C(=O)Cn2c(Cl)nc3c2c(=O)n(C)c(=O)n3C)cc1,i,i,-15.2,i,-0.64,i,nt,nt
CC12CCC(=O)C=C1CCC1C2CCC2(C)C(c3csc(N)n3)CCC12 (configuration not stated),nt,-14.3*,nt,nt,nt,nt,133.3*,0.121*
COc1ccc(-n2cnnc2SCC(=O)NC2CCCc3ccccc32)cc1 (configuration not stated),i,i,-6.0,i,-1.43,i,nt,nt
CCN1/C(=C\C(=S)Nc2ccccc2)Sc2ccccc21,i,-9.82*,-13.5,i,0.14,i,110.3*,i
COCCn1c(SCc2ccc(C(=O)OC)o2)nc2cc(Cl)ccc2c1=O,i,-9.76*,-1.2,-7.39*,2.91,i,125.7*,i
Cc1cccc(NC(=O)CCNC(=O)c2ccco2)c1C,i,i,-4.7,i,1.66,i,nt,nt
c1ccc(CN2CCN(c3nc(NCc4ccco4)c4ccccc4n3)CC2)cc1,i,-11.1*,-38.4,i,-3.53,i,140.7*,0.101*
C=CCOC(=O)C1=C(C)NC(=O)NC1c1cn(-c2ccccc2)nc1-c1cccs1 (configuration not stated),i,-9.22*,-8.1,i,1.57,i,119.7*,0.153*
CCc1ccc(CNC(=O)CCn2ccc3cc(S(=O)(=O)N4CCCC4)ccc32)cc1,i,-10.4*,-6.5,i,-1.3,i,117.3*,0.154*
Cc1ccc(C(=O)c2cnc3ccccc3c2-c2ccccc2)cc1,i,-9.78*,-5.5,i,-0.37,i,117.7*,0.127*
Cc1cccn2c(=O)c(/C=C(\C#N)S(=O)(=O)c3ccccc3)c(N3CCN(Cc4ccccc4)CC3)nc12,i,-10.2*,-16.8,i,-1.44,i,107.7*,i
Cc1cccc(C(=O)c2cnc3ccccc3c2-c2ccccc2)c1,i,-11.4*,-18.8,-6.73*,-0.46,i,129.0*,0.137*
CC(OC(=O)C1CC1)C(=O)Nc1cc(C(F)(F)F)ccc1Cl (configuration not stated),i,-9.92*,-6.7,i,-0.9,i,77.0*,0.152*
SMILES,KCNQ1 act,KCNK3 block,hERG protect,KCNK9 block,Kir21 block,KCNQ1 block,KCNK3 confirm,KCNK3 noninduced
CCOC(=O)c1c(C)[nH]c(C)c1S(=O)(=O)NCc1ccc(OCC)cc1,i,i,-3.9,i,-1.15,i,nt,nt
O=C(/C=C/c1cc(Br)ccc1F)OCC(=O)N1CCOCC1,nt,i,nt,nt,nt,nt,nt,nt
Fc1ccccc1C1c2cccn2CCN1C(=S)Nc1ccc(Br)cc1 (configuration not stated),i,-14.8*,-17.4,i,-1.13,7*,131.7*,0.121*
COC(=O)CSc1nc2c(c(-c3ccc(C)o3)c1C#N)CCCC2,i,i,-3.2,i,0.01,i,nt,nt
CN(CCOc1ccccc1)CC(=O)Nc1cccc(Br)c1,i,-9.16*,-14.3,i,0.03,i,94.3*,i
CC1CCCC(C)N1C(=O)COC(=O)/C=C/c1ccc(Br)o1 (configuration not stated),nt,i,nt,nt,nt,nt,nt,nt
CCCC(CCC)C(=O)Nc1cccc(-c2cn3c(n2)SCC3)c1,i,-8.72*,-6.4,i,0.99,i,99.3*,i
CC(Sc1nc2ncc(Cl)cc2[nH]1)C(=O)NC1(C#N)CCCCC1 (configuration not stated),nt,i,nt,nt,nt,nt,nt,nt
CN(C)S(=O)(=O)Oc1ccsc1C(=O)Nc1cccc(Cl)c1Cl,i,-9.06*,-5.6,i,-0.07,i,87.7*,i
CCOC(=O)c1cc(C#N)c(SCC(=O)c2cc(C#N)c(SC)nc2C)nc1C,i,-10.6*,-1.3,i,1.15,i,107.3*,0.14*
CC(C)Cc1cc(CNC(=O)C2CCC(=O)N(CCc3cccc(F)c3)C2)on1 (configuration not stated),i,i,-4.9,i,-0.55,i,nt,nt
